Activity calls are given as the source filed them. No cut-off for these calls is given here.
How the values were obtained:
[1] = target: T1, 5-hydroxytryptamine receptor 6 (Homo sapiens, UniProt P50406); assay: Displacement of [3H]-LSD from human 5HT6R expressed in HEK293 cell membranes after 1 hr by microbeta counting method
Procedure, shortened: (§1)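 HEK293 (5-HT1A, 5-HT6, 5-HT7b, D2L) or CHO-K1 (5-HT2A) membranes, all Tris–HCl with 4 mM MgCl2 plus receptor-specific EDTA/pargyline/ascorbate (D2L adds NaCl, KCl, CaCl2). Nonspecific binding: 10 μM 5-HT (5-HT1A, 5-HT7), chlorpromazine (5-HT2A), methiothepine (5-HT6), haloperidol (D2L). Triplicate, 7–8 concentrations (10⁻¹¹–10⁻⁴ M), filtration; Ki via Cheng–Prusoff, mean of three experiments. Incubation 1 h 37 °C; 5-HT1A 1 h and 5-HT2A 1.5 h, room temperature.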

Rattus norvegicus [2] = assay: Reversal of PCP-induced cognitive impairment in Sprague-Dawley rat assessed as reduction in time spent exploring novel object over familiar object at 0.3 to 1 mg/kg, po administered 120 mins before familiarization phase measured for 3 mins post familiarization phase by novel object recognition assay; format: functional, organism-based
Procedure, shortened: (§2)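 Male Sprague–Dawley rats, habituated to the arena 5 min 24 h before testing. PCP (5 mg/kg i.p., 45 min) or scopolamine (1.25 mg/kg i.p., 30 min) given before familiarization trial T1; test compound or donepezil given p.o. 120 min before T1. T1 and T2 each last 3 min, separated by an inter-trial interval. DI = (EB−EA)/(EA+EB) from T2 exploration time; 8–10 rats/group; ANOVA with Newman–Keuls.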

D(2) dopamine receptor = D(2) dopamine receptor (Homo sapiens, UniProt P14416); assay: Displacement of [3H]-Raclopride from human dopamine D2L receptor expressed in HEK293 cell membranes after 1 hr by microbeta counting method; procedure, shortened: as §1
[3] = target: 5-hydroxytryptamine receptor 7 (Homo sapiens, UniProt P34969); assay: Displacement of [3H]-5-CT from human 5HT7BR expressed in HEK293 cell membranes after 1 hr by microbeta counting method; procedure, shortened: as §1
[4] = target: T1, 5-hydroxytryptamine receptor 6; assay: Antagonist activity at 5HT6R (unknown origin) transfected in NG108-15 cells co-transfected with CAMYEL assessed as reduction in cAMP levels after 5 mins by Coelanterazine H-based BRET assay; format: functional, cell-based
[5] = target: T2, 5-hydroxytryptamine receptor 1A (Homo sapiens, UniProt P08908); assay: Displacement of [3H]-8-OH-DPAT from human 5HT1AR expressed in HEK293 cell membranes after 1 hr by microbeta counting method
T2 sequence (P08908 whole entry): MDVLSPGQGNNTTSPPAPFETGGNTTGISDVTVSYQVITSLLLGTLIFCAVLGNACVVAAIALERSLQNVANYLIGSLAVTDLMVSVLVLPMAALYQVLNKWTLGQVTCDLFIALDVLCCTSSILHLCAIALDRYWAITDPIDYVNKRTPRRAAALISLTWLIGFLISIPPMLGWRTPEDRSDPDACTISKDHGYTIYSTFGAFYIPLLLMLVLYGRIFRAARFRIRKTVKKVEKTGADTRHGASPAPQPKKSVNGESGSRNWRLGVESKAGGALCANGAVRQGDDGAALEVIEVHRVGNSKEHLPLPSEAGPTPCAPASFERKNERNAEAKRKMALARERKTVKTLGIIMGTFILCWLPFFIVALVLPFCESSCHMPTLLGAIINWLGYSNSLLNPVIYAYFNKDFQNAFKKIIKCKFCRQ
Procedure, shortened: as §1, with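 “experiments.” for “experiments. Incubation 1 h 37 °C; 5-HT1A 1 h and 5-HT2A 1.5 h, room temperature.”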

[6] = target: 5-hydroxytryptamine receptor 2A (Homo sapiens, UniProt P28223); assay: Displacement of [3H]-Ketanserin from human 5HT2AR expressed in CHO-K1 cell membranes after 1.5 hrs by microbeta counting method
Procedure, shortened: as §1, with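 “experiments.” for “experiments. Incubation 1 h 37 °C; 5-HT1A 1 h and 5-HT2A 1.5 h, room temperature.”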

[7] = target: T1, 5-hydroxytryptamine receptor 6; assay: Binding affinity to 5HT6R (unknown origin)
Rattus norvegicus [8] = assay: Reversal of SCOP-induced cognitive impairment in Sprague-Dawley rat assessed as reduction in time spent exploring novel object over familiar object at 1 mg/kg, po administered 120 mins before familiarization phase measured for 3 mins post familiarization phase by novel object recognition assay; format: functional, organism-based; procedure, shortened: as §2
Rattus norvegicus [9] = assay: Reversal of SCOP-induced cognitive impairment in Sprague-Dawley rat assessed as reduction in time spent exploring novel object over familiar object at 0.3 mg/kg, po administered 120 mins before familiarization phase measured for 3 mins post familiarization phase by novel object recognition assay; format: functional, organism-based

Chain of 5-hydroxytryptamine receptor 2A (P28223 whole entry): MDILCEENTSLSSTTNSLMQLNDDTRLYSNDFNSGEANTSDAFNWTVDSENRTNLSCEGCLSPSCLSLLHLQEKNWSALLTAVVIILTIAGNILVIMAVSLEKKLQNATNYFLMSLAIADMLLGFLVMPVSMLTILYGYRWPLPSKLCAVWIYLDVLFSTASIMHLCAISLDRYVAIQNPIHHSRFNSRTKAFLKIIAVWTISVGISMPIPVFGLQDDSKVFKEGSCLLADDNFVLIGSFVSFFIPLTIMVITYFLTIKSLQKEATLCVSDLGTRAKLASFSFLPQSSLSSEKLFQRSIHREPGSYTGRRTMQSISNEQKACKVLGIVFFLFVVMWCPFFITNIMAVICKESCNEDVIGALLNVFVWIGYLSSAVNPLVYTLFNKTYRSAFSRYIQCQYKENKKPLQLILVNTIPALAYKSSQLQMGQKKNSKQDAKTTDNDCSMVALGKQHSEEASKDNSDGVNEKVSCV
T1 sequence (P50406 whole entry): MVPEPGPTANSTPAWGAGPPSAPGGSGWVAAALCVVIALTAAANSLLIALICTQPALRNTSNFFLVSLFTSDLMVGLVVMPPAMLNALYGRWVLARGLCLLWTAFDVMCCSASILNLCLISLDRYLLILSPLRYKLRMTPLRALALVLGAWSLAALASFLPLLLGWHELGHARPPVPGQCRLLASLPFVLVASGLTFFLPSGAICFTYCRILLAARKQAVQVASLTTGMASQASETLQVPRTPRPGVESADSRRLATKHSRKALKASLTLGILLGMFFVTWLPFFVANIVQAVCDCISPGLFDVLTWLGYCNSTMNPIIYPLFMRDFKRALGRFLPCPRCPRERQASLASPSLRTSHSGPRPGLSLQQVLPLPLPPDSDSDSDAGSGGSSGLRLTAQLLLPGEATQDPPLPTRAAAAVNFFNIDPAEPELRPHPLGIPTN
Chain of 5-hydroxytryptamine receptor 7 (P34969 whole entry): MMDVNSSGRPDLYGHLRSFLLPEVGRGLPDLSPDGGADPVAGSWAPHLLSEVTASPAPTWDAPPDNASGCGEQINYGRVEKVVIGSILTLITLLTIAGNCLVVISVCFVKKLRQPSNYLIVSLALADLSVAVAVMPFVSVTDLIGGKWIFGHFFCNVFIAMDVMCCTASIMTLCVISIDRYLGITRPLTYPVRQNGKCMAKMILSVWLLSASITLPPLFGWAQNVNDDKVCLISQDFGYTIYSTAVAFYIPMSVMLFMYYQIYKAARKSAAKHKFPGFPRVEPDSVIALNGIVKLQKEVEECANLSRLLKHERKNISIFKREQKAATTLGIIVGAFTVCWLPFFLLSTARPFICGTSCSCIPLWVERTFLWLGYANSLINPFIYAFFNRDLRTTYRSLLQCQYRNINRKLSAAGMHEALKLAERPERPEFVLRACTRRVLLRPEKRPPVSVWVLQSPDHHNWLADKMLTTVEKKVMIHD
Chain of D(2) dopamine receptor (P14416 whole entry): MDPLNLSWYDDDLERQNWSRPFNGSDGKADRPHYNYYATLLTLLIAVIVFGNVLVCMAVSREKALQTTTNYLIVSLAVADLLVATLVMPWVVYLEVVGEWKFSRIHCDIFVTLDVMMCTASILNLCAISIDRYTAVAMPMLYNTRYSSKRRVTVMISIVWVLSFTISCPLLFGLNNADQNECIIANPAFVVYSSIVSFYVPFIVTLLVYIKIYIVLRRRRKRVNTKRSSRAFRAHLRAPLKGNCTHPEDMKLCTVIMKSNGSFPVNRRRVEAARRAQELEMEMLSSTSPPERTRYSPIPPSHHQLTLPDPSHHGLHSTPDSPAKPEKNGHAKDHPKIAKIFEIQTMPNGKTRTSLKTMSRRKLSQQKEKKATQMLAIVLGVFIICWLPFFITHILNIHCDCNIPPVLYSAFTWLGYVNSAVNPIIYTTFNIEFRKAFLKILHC

COc1ccccc1Cn1c(C)nc2c(N3CCNCC3)ccnc21
Ki [1]: 337 nM

COc1cccc(Cn2c(CC(C)(C)C)nc3c(N4CCNCC4)ccnc32)c1
Ki [1]: 165 nM

CCC(CC)c1nc2c(N3CCNCC3)ccnc2n1Cc1ccccc1Cl
Ki [1]: 108 nM

CCc1nc2c(N3CCNCC3)ccnc2n1Cc1ccc(F)c(F)c1
Ki [1]: 139 nM

O=S(=O)(c1ccccc1)c1cnc2c(N3CCNCC3)cccc2c1 [INTEPIRDINE]
Activity (Rattus norvegicus [2]): Active
Ki (D(2) dopamine receptor): 0.997 µM
Ki [3]: 14.2 µM

CCC(CC)c1nc2c(N3CCNCC3)ccnc2n1Cc1cccc(C)c1
Ki [1]: 42 nM

CCc1nc2c(N3CCNCC3)ccnc2n1Cc1cccc(Cl)c1
Ki (D(2) dopamine receptor): 6.1 µM
Ki [1]: 7 nM
IC50 [4]: 51.9 nM
Ki [5]: 1350 nM
Ki [6]: 449 nM
Ki [3]: 8.75 µM

Cc1cccc(Cn2c(C)nc3c(N4CCNCC4)ccnc32)c1
Ki [1]: 26 nM

CCc1nc2c(N3CCNCC3)ccnc2n1CCc1cccc(Cl)c1
Ki [1]: 42 nM

Fc1ccc(-c2nc3c(N4CCNCC4)ccnc3n2Cc2cccc(F)c2)cc1
Ki [1]: 162 nM

Cc1nc2c(N3CCNCC3)ccnc2n1Cc1cccc(Cl)c1
Ki [1]: 21 nM

CC(C)c1nc2c(N3CCNCC3)ccnc2n1Cc1cccc(Cl)c1
Ki (D(2) dopamine receptor): 2.94 µM
Ki [5]: 2280 nM
Ki [6]: 694 nM
Ki [3]: 7.14 µM

c1ccc(Cn2cnc3c(N4CCNCC4)ccnc32)cc1
Ki [1]: 110 nM

CC(C)c1nc2c(N3CCNCC3)ccnc2n1Cc1ccccc1F
Ki [1]: 61 nM

Cc1cccc(Cn2c(CC(C)(C)C)nc3c(N4CCNCC4)ccnc32)c1
Ki [1]: 142 nM

CC(C)c1nc2c(N3CCNCC3)ccnc2n1Cc1ccc(F)cc1
Ki [1]: 80 nM

Clc1cccc(Cn2c(-c3cccs3)nc3c(N4CCNCC4)ccnc32)c1
Ki [1]: 165 nM

Cc1nc2c(N3CCNCC3)ccnc2n1CCc1cccc(Cl)c1
Ki [1]: 312 nM

NC(=O)NC[C@@H]1CCCc2cc(S(=O)(=O)c3cccc(F)c3)ccc21
Ki [7]: 0.2 nM

CCc1nc2c(N3CCNCC3)ccnc2n1CCc1cccc(F)c1
Ki [1]: 56 nM

CC(C)c1nc2c(N3CCNCC3)ccnc2n1CCc1cccc(Cl)c1
Ki [1]: 80 nM

c1ccc(Cn2cnc3c(N4CCNCC4)nccc32)cc1
Ki [1]: 450 nM

CC(C)c1nc2c(N3CCNCC3)ccnc2n1Cc1ccc(Cl)cc1
Ki [1]: 107 nM

CCc1nc2c(N3CCNCC3)ccnc2n1Cc1ccccc1
Ki [1]: 36 nM

COc1cccc(Cn2c(C(C)C)nc3c(N4CCNCC4)ccnc32)c1
Ki [1]: 92 nM

Cc1nc2c(N3CCNCC3)ccnc2n1Cc1ccc(F)cc1
Ki [1]: 317 nM

CCc1nc2c(N3CCNCC3)ccnc2n1Cc1ccccc1Cl
Ki [1]: 177 nM

Cc1nc2c(N3CCNCC3)nccc2n1Cc1ccccc1
Ki [1]: 374 nM

Clc1cccc(Cn2cnc3c(N4CCNCC4)ccnc32)c1
Ki [1]: 33 nM

CC(C)c1nc2c(N3CCNCC3)nccc2n1Cc1cccc(Cl)c1
Ki [1]: 126 nM

Cc1nc2c(N3CCNCC3)ccnc2n1Cc1ccccc1
Ki [1]: 101 nM

Cc1nc2c(N3CCNCC3)nccc2n1Cc1cccc(Cl)c1
Ki [1]: 254 nM

COc1cc2c(cc1OC)C(=O)C(CC1CCN(Cc3ccccc3)CC1)C2 (stereo not drawn)
Activity (Rattus norvegicus [8]): Active
Activity (Rattus norvegicus [9]): inactive

Fc1cccc(CCn2cnc3c(N4CCNCC4)ccnc32)c1
Ki [1]: 1300 nM

Cc1nc2c(N3CCNCC3)ccnc2n1Cc1cccc(C(F)(F)F)c1
Ki [1]: 62 nM

CC(C)c1nc2c(N3CCNCC3)ccnc2n1Cc1cccc(F)c1
Ki (D(2) dopamine receptor): 3.44 µM
Ki [1]: 13 nM
IC50 [4]: 69.5 nM
Ki [5]: 5930 nM
Ki [6]: 475 nM
Ki [3]: 11.9 µM

Clc1cccc(Cn2cnc3c(N4CCNCC4)nccc32)c1
Ki [1]: 320 nM

CCC(CC)c1nc2c(N3CCNCC3)ccnc2n1Cc1cccc(Cl)c1
Ki [1]: 30 nM

CCc1nc2c(N3CCNCC3)ccnc2n1Cc1cc(F)ccc1F
Ki [1]: 57 nM

Clc1cccc(CCn2cnc3c(N4CCNCC4)ccnc32)c1
Ki [1]: 1250 nM

O=S(=O)(c1ccccc1)n1ncc2c(N3CCNCC3)nccc21
Ki [7]: 5 nM

Cc1nc2c(N3CCNCC3)ccnc2n1Cc1ccccc1Cl
Ki [1]: 829 nM
